Test results published in ChEMBL document CHEMBL1129660, “Studies on 6-aminoquinolones: synthesis and antibacterial evaluation of 6-amino-8-methylquinolones” (J Med Chem, 1996).
In brackets after ≈: the same amount, converted by molar mass.

Legend:
Assay type in all cases: functional
Escherichia coli [1] = experiment: Antibacterial activity tested against Escherichia coli ATCC 8739
How it was run: (§1)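 MICs (µg/mL) determined by conventional agar dilution against a panel of eight Gram-negative and five Gram-positive reference strains.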

Escherichia coli [2] = experiment: Antibacterial activity tested against Escherichia coli ISF 432; how it was run: as §1
Enterobacter cloacae = experiment: Antibacterial activity tested against Enterobacter cloacae OMNFI 174
Bacteria = experiment: Geometric mean of antibacterial activity (Gram +ve bacteria) of the compound
How it was run: (§2)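 Geometric means calculated from agar-dilution MICs (µg/mL), taken separately across the five Gram-positive and the eight Gram-negative panel strains.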

[3] = Geometric mean of antibacterial activity (Gram -ve bacteria) of the compound; how it was run: as §2
Klebsiella pneumoniae = experiment: Antibacterial activity tested against Klebsiella pneumoniae (Klebsiella pneumoniae) ATCC 10031; how it was run: as §1
Proteus vulgaris = experiment: Antibacterial activity tested against Proteus vulgaris CNUR 5; how it was run: as §1
Providencia stuartii = experiment: Antibacterial activity tested against Providencia stuartii CNUR 5; how it was run: as §1
Pseudomonas aeruginosa = experiment: Antibacterial activity tested against P. ae (Pseudomonas aeruginosa) ATCC 9027; how it was run: as §1
Shigella = experiment: Antibacterial activity tested against Shigella enteritidis; how it was run: as §1
Staphylococcus aureus [4] = experiment: Antibacterial activity against Staphylococcus aureus ATCC 6538; how it was run: as §1
Staphylococcus aureus [5] = experiment: Antibacterial activity against Staphylococcus aureus MPR 5; how it was run: as §1
Enterococcus faecalis = experiment: Antibacterial activity tested against Streptococcus faecalis LEP Br; how it was run: as §1
[6] = system: Staphylococcus epidermidis; experiment: Antibacterial activity tested against Staphylococcus epidermidis CPHL A2; how it was run: as §1
[7] = system: Staphylococcus epidermidis; experiment: Antibacterial activity tested against Staphylococcus epidermidis HCF Berset C; how it was run: as §1

Compound	MIC (Escherichia coli [1]) [µg/mL]	MIC (Escherichia coli [2]) [µg/mL]	MIC (Enterobacter cloacae) [µg/mL]	MIC (Klebsiella pneumoniae) [µg/mL]	MIC (Proteus vulgaris) [µg/mL]	MIC (Providencia stuartii) [µg/mL]	MIC (Shigella) [µg/mL]	MIC (Staphylococcus aureus [4]) [µg/mL]	MIC (Staphylococcus aureus [5]) [µg/mL]	MIC (Enterococcus faecalis) [µg/mL]	MIC [6] [µg/mL]	MIC [7] [µg/mL]	Geometric mean (Bacteria)	Geometric mean [3]	MIC (Pseudomonas aeruginosa) [µg/mL]
COc1ccc(-n2cc(C(=O)O)c(=O)c3cc(N)c(N4CCN(C)CC4)c(C)c32)cc1	> 128	16 (≈ 37.9 µM)	> 128	16 (≈ 37.9 µM)	128 (≈ 303 µM)	128 (≈ 303 µM)	> 128	64 (≈ 151 µM)	64 (≈ 151 µM)	128 (≈ 303 µM)	128 (≈ 303 µM)	64 (≈ 151 µM)	84.45	76.109	> 128
Cc1c(N2CCN(C)CC2)c(N)cc2c(=O)c(C(=O)O)cn(-c3ccc(O)cc3)c12	0.125 (≈ 0.306 µM)	0.125 (≈ 0.306 µM)	8 (≈ 19.6 µM)	0.25 (≈ 0.612 µM)	> 128	8 (≈ 19.6 µM)	4 (≈ 9.79 µM)	16 (≈ 39.2 µM)	16 (≈ 39.2 µM)	64 (≈ 157 µM)	8 (≈ 19.6 µM)	16 (≈ 39.2 µM)	18.37	2.378	8 (≈ 19.6 µM)
Cc1c(N2CCC(C)CC2)c(N(C)C)cc2c(=O)c(C(=O)O)cn(C3CC3)c12	64 (≈ 167 µM)	64 (≈ 167 µM)	64 (≈ 167 µM)	64 (≈ 167 µM)	64 (≈ 167 µM)	64 (≈ 167 µM)	64 (≈ 167 µM)	64 (≈ 167 µM)	16 (≈ 41.7 µM)	32 (≈ 83.4 µM)	32 (≈ 83.4 µM)	8 (≈ 20.9 µM)	24.251	64	64 (≈ 167 µM)
Cc1c(N2CCN(C)CC2)c(N)cc2c(=O)c(C(=O)O)cn(-c3ccc(F)cc3)c12	1 (≈ 2.44 µM)	1 (≈ 2.44 µM)	16 (≈ 39 µM)	1 (≈ 2.44 µM)	> 128	16 (≈ 39 µM)	16 (≈ 39 µM)	64 (≈ 156 µM)	128 (≈ 312 µM)	128 (≈ 312 µM)	128 (≈ 312 µM)	128 (≈ 312 µM)	111.43	9.513	128 (≈ 312 µM)
Cc1c(N2CCCCCC2)c(N)cc2c(=O)c(C(=O)O)cn(C3CC3)c12	2 (≈ 5.63 µM)	0.03 (≈ 0.0844 µM)	1 (≈ 2.81 µM)	0.03 (≈ 0.0844 µM)	32 (≈ 90 µM)	0.5 (≈ 1.41 µM)	1 (≈ 2.81 µM)	0.125 (≈ 0.352 µM)	0.125 (≈ 0.352 µM)	2 (≈ 5.63 µM)	0.25 (≈ 0.703 µM)	0.2 (≈ 0.563 µM)	0.275	0.763	4 (≈ 11.3 µM)
Nc1cc2c(=O)c(C(=O)O)cn(C3CC3)c2cc1N1CCc2ccccc2C1	128 (≈ 341 µM)	32 (≈ 85.2 µM)	128 (≈ 341 µM)	128 (≈ 341 µM)	128 (≈ 341 µM)	128 (≈ 341 µM)	128 (≈ 341 µM)	128 (≈ 341 µM)	4 (≈ 10.7 µM)	128 (≈ 341 µM)	16 (≈ 42.6 µM)	16 (≈ 42.6 µM)	27.857	107.635	128 (≈ 341 µM)
Cc1c(N2CC=CCC2)c(N)cc2c(=O)c(C(=O)O)cn(C3CC3)c12	1 (≈ 2.95 µM)	1 (≈ 2.95 µM)	> 128	1 (≈ 2.95 µM)	> 128	> 128	> 128	> 128	> 128	> 128	> 128	> 128	128	20.749	> 128
Nc1cc2c(=O)c(C(=O)O)cn(C3CC3)c2cc1N1CCCC1	0.25 (≈ 0.798 µM)	0.25 (≈ 0.798 µM)	8 (≈ 25.5 µM)	0.25 (≈ 0.798 µM)	128 (≈ 408 µM)	128 (≈ 408 µM)	16 (≈ 51.1 µM)	128 (≈ 408 µM)	128 (≈ 408 µM)	128 (≈ 408 µM)	128 (≈ 408 µM)	128 (≈ 408 µM)	128	6.73	128 (≈ 408 µM)
CN1CCN(c2cc3c(cc2N)c(=O)c(C(=O)O)cn3-c2ccc(F)cc2)CC1	0.125 (≈ 0.315 µM)	0.125 (≈ 0.315 µM)	4 (≈ 10.1 µM)	0.125 (≈ 0.315 µM)	128 (≈ 323 µM)	4 (≈ 10.1 µM)	4 (≈ 10.1 µM)	8 (≈ 20.2 µM)	4 (≈ 10.1 µM)	64 (≈ 161 µM)	8 (≈ 20.2 µM)	8 (≈ 20.2 µM)	10.556	1.834	8 (≈ 20.2 µM)
Cc1c(N2CCCC2)c(N)cc2c(=O)c(C(=O)O)cn(C3CC3)c12	32 (≈ 97.7 µM)	1 (≈ 3.05 µM)	64 (≈ 195 µM)	0.5 (≈ 1.53 µM)	> 128	64 (≈ 195 µM)	64 (≈ 195 µM)	4 (≈ 12.2 µM)	4 (≈ 12.2 µM)	64 (≈ 195 µM)	16 (≈ 48.9 µM)	16 (≈ 48.9 µM)	12.12	22.627	> 128
CN1CCN(c2c(N)cc3c(=O)c(C(=O)O)cn(C4CC4)c3c2F)CC1	1 (≈ 2.77 µM)	0.06 (≈ 0.166 µM)	0.25 (≈ 0.694 µM)	0.06 (≈ 0.166 µM)	32 (≈ 88.8 µM)	4 (≈ 11.1 µM)	0.25 (≈ 0.694 µM)	4 (≈ 11.1 µM)	4 (≈ 11.1 µM)	64 (≈ 178 µM)	4 (≈ 11.1 µM)	8 (≈ 22.2 µM)	8	0.699	2 (≈ 5.55 µM)
Cc1c(N2CCNC(C)C2)c(N)cc2c(=O)c(C(=O)O)cn(C3CC3)c12 (stereo not given)	0.125 (≈ 0.351 µM)	0.03 (≈ 0.0842 µM)	0.125 (≈ 0.351 µM)	0.03 (≈ 0.0842 µM)	4 (≈ 11.2 µM)	2 (≈ 5.61 µM)	0.06 (≈ 0.168 µM)	1 (≈ 2.81 µM)	1 (≈ 2.81 µM)	4 (≈ 11.2 µM)	1 (≈ 2.81 µM)	1 (≈ 2.81 µM)	1.319	0.225	1 (≈ 2.81 µM)

The remaining compounds from weak to strong by MIC (Escherichia coli [1]), led by results:

MIC (Escherichia coli [1]) [µg/mL]	MIC (Escherichia coli [2]) [µg/mL]	MIC (Enterobacter cloacae) [µg/mL]	MIC (Klebsiella pneumoniae) [µg/mL]	MIC (Proteus vulgaris) [µg/mL]	MIC (Providencia stuartii) [µg/mL]	MIC (Shigella) [µg/mL]	MIC (Staphylococcus aureus [4]) [µg/mL]	MIC (Staphylococcus aureus [5]) [µg/mL]	MIC (Enterococcus faecalis) [µg/mL]	MIC [6] [µg/mL]	MIC [7] [µg/mL]	Compound	Geometric mean (Bacteria)	Geometric mean [3]	MIC (Pseudomonas aeruginosa) [µg/mL]
0.125 (≈ 0.363 µM)	0.03 (≈ 0.0871 µM)	16 (≈ 46.5 µM)	0.125 (≈ 0.363 µM)	2 (≈ 5.81 µM)	2 (≈ 5.81 µM)	0.5 (≈ 1.45 µM)	0.03 (≈ 0.0871 µM)	0.03 (≈ 0.0871 µM)	0.25 (≈ 0.726 µM)	0.03 (≈ 0.0871 µM)	0.03 (≈ 0.0871 µM)	Cc1c(N2CCCCC2)c(F)cc2c(=O)c(C(=O)O)cn(C3CC3)c12	0.046	0.591	1 (≈ 2.9 µM)
0.06 (≈ 0.162 µM)	0.03 (≈ 0.0808 µM)	1 (≈ 2.69 µM)	0.03 (≈ 0.0808 µM)	16 (≈ 43.1 µM)	0.5 (≈ 1.35 µM)	1 (≈ 2.69 µM)	0.06 (≈ 0.162 µM)	0.06 (≈ 0.162 µM)	1 (≈ 2.69 µM)	0.06 (≈ 0.162 µM)	0.125 (≈ 0.337 µM)	Cc1c(N2CC(C)OC(C)C2)c(N)cc2c(=O)c(C(=O)O)cn(C3CC3)c12 (stereo not given)	0.122	0.451	4 (≈ 10.8 µM)
0.06 (≈ 0.162 µM)	0.03 (≈ 0.081 µM)	0.5 (≈ 1.35 µM)	0.03 (≈ 0.081 µM)	8 (≈ 21.6 µM)	2 (≈ 5.4 µM)	0.25 (≈ 0.675 µM)	1 (≈ 2.7 µM)	1 (≈ 2.7 µM)	16 (≈ 43.2 µM)	1 (≈ 2.7 µM)	2 (≈ 5.4 µM)	Cc1c(N2CC(C)NC(C)C2)c(N)cc2c(=O)c(C(=O)O)cn(C3CC3)c12 (stereo not given)	2	0.348	2 (≈ 5.4 µM)
0.03 (≈ 0.0835 µM)	0.03 (≈ 0.0835 µM)	0.03 (≈ 0.0835 µM)	0.03 (≈ 0.0835 µM)	2 (≈ 5.56 µM)	2 (≈ 5.56 µM)	0.03 (≈ 0.0835 µM)	0.06 (≈ 0.167 µM)	0.03 (≈ 0.0835 µM)	1 (≈ 2.78 µM)	0.25 (≈ 0.696 µM)	0.25 (≈ 0.696 µM)	Cc1c(N2CCN(C)CC2)c(F)cc2c(=O)c(C(=O)O)cn(C3CC3)c12	0.162	0.145	2 (≈ 5.56 µM)
0.03 (≈ 0.0835 µM)	0.03 (≈ 0.0835 µM)	0.5 (≈ 1.39 µM)	0.03 (≈ 0.0835 µM)	128 (≈ 356 µM)	1 (≈ 2.78 µM)	0.5 (≈ 1.39 µM)	0.5 (≈ 1.39 µM)	0.5 (≈ 1.39 µM)	8 (≈ 22.3 µM)	1 (≈ 2.78 µM)	2 (≈ 5.56 µM)	CC1CN(c2cc3c(cc2N)c(=O)c(C(=O)O)cn3C2CC2)CCS1 (stereo not given)	1.32	0.451	2 (≈ 5.56 µM)
0.03 (≈ 0.081 µM)	0.03 (≈ 0.081 µM)	0.5 (≈ 1.35 µM)	0.03 (≈ 0.081 µM)	64 (≈ 173 µM)	4 (≈ 10.8 µM)	0.25 (≈ 0.675 µM)	8 (≈ 21.6 µM)	8 (≈ 21.6 µM)	32 (≈ 86.4 µM)	2 (≈ 5.4 µM)	4 (≈ 10.8 µM)	CC1CN(c2cc3c(cc2N)c(=O)c(C(=O)O)cn3C2CC2)CC(C)(C)N1 (stereo not given)	6.964	0.451	2 (≈ 5.4 µM)
0.03 (≈ 0.0876 µM)	0.03 (≈ 0.0876 µM)	0.25 (≈ 0.73 µM)	0.03 (≈ 0.0876 µM)	32 (≈ 93.5 µM)	16 (≈ 46.7 µM)	0.25 (≈ 0.73 µM)	16 (≈ 46.7 µM)	16 (≈ 46.7 µM)	32 (≈ 93.5 µM)	4 (≈ 11.7 µM)	4 (≈ 11.7 µM)	CC1CN(c2cc3c(cc2N)c(=O)c(C(=O)O)cn3C2CC2)CCN1 (stereo not given)	10.556	0.451	2 (≈ 5.84 µM)
0.016 (≈ 0.0431 µM)	0.016 (≈ 0.0431 µM)	2 (≈ 5.38 µM)	0.016 (≈ 0.0431 µM)	64 (≈ 172 µM)	4 (≈ 10.8 µM)	1 (≈ 2.69 µM)	0.125 (≈ 0.337 µM)	0.125 (≈ 0.337 µM)	2 (≈ 5.38 µM)	0.25 (≈ 0.673 µM)	0.25 (≈ 0.673 µM)	Cc1c(N2CCCC(CO)C2)c(N)cc2c(=O)c(C(=O)O)cn(C3CC3)c12 (stereo not given)	0.287	0.504	2 (≈ 5.38 µM)
